The text below walks through data of article PMC10668576 (RSC Advances, 2023).

Data set [1] deals with Staphylococcus aureus. In words: Minimum inhibitory concentration, serial dilution. Format: cell-based. As to conditions: Muller Hinton broth, 37 °C, 18 to 24 h. The gist of the method:
(§1)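 Inoculum was 10^6 cfu mL−1, incubated at 37 °C for 18–24 h. Wells were inspected for presence or absence of growth, and MIC was taken as the lowest concentration preventing growth. Each organism was tested on three separate occasions.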

Data set [2] is described as follows: Acute parenteral toxicity in rats. It is filed as in vivo. As to conditions: 0.5 to 50 mg per kg body weight, 14 days observation. The gist of the method:
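Single parenteral dose of test compound dissolved in ethanol with gentle heating, given by tuberculin syringe following OECD 425 to female albino Wistar rats (190 ± 20 g), 3 per dose, at 0.5, 1, 10, 30 or 50 mg kg−1. Controls were ethanol-injected and non-injected rats. Rats were observed every 30 min for 6 h, then through 24 h and daily to 14 days. Organs were examined macroscopically and weighed on day 15.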

For data set [3], the system named is Stenotrophomonas maltophilia. As to the kind of experiment: Disk diffusion inhibition zones. It is filed as cell-based. As to conditions: 24 h. The gist of the method:
(§2)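 Test compound was dissolved in DMSO at 1000 μg mL−1 and soaked onto sterile 6 mm filter-paper discs. Discs were placed on Mueller–Hinton agar inoculated with fresh cultures suspended in sterile physiological water, then incubated at 37 °C for 24 h. DMSO discs served as negative control, with azithromycin (30 mg mL−1) as reference. Clear-zone width was read in mm with a transparent ruler.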
Background: Agar diffusion results depend on both activity and mobility in agar.

Data set [4] has as its system Staphylococcus aureus. In words: Disk diffusion inhibition zones. It is filed as cell-based. As to conditions: 24 h. The gist of the method:
as §2

In data set [5] the test system is Bacillus cereus. As to the kind of experiment: Disk diffusion inhibition zones. Format: cell-based. As to conditions: 24 h. The gist of the method: as §2
For data set [6], the system named is Escherichia coli. In words: Disk diffusion inhibition zones. Particulars: 24 h. It is filed as cell-based. The gist of the method: as §2
The subject of data set [7] is Klebsiella pneumoniae. In words: Disk diffusion inhibition zones. It is filed as cell-based. As to conditions: 24 h.
In data set [8] the test system is Staphylococcus epidermidis. As to the kind of experiment: Disk diffusion inhibition zones. It is filed as cell-based. As to conditions: 24 h. The method, boiled down: as §2
For data set [9], the system named is Escherichia coli. In words: Minimum inhibitory concentration, serial dilution. It is filed as cell-based. The gist of the method:
as §1

In data set [10] the test system is Aeromonas sobria. In words: Minimum inhibitory concentration, serial dilution. Format: cell-based. The gist of the method:
as §1

The subject of data set [11] is Stenotrophomonas maltophilia. In words: Minimum inhibitory concentration, serial dilution. It is filed as cell-based. The method, boiled down: as §1
The next data set deals with burn wounds. As to the kind of experiment: Burn healing assay in rats. Format: in vivo, albino Wistar female rats. Particulars: 1% cream, one application per 24 h on burn wound, n = 3.
Data set [12] has as its system Aeromonas sobria. As to the kind of experiment: Disk diffusion inhibition zones. Format: cell-based. Particulars: 24 h. The method, boiled down: as §2
The test system of data set [13] is Pseudomonas aeruginosa. In words: Disk diffusion inhibition zones. Format: cell-based. As to conditions: 24 h. The gist of the method: as §2
Data set [14] relates to Staphylococcus epidermidis. In words: Minimum inhibitory concentration, serial dilution. Format: cell-based. The method, boiled down:
as §1

The subject of data set [15] is Pseudomonas aeruginosa. In words: Minimum inhibitory concentration, serial dilution. Format: cell-based. The method, boiled down:
as §1

The subject of data set [16] is Bacillus cereus. In words: Minimum inhibitory concentration, serial dilution. Format: cell-based. The gist of the method: as §1
The test system of data set [17] is Klebsiella pneumoniae. As to the kind of experiment: Minimum inhibitory concentration, serial dilution. It is filed as cell-based.

Each structure is given as a SMILES string. Converted amounts (≈) assume the structure as drawn.

Consider `O=C(Nc1ccc(S(=O)(=O)c2nccs2)cc1)c1cc(N=Nc2nccs2)ccc1O` [Compound 3c, 2-Hydroxy-5-(thiazol-2-yldiazenyl)-N-(4-(thiazol-2-ylsulfonyl)phenyl)benzamide], for which the MIC (in general, the smallest concentration in the dilution series that meets the test's criterion for growth inhibition) in the data set on Staphylococcus aureus [1] (Staphylococcus aureus) was 10 µg/mL (≈ 21.2 µM); against Escherichia coli [9] it was 20 µg/mL (≈ 42.4 µM); against Aeromonas sobria [10], 40 µg/mL (≈ 84.8 µM); in [11], 40 µg/mL (≈ 84.8 µM); in [14] it was 40 µg/mL (≈ 84.8 µM). The Mortality result in [2] was “no occurrences of mortality”. The Signs of toxicity entry in data set [2] is on record as “did not display any noteworthy signs of toxicity”. Besides, the zone of inhibition (in general, the extent of the growth-free halo in a diffusion test) at 1000 µg/mL in [3] was determined as 9 ± 0.21 mm; with Staphylococcus aureus [4], 16 ± 0.09 mm; with Bacillus cereus [5], 10 ± 0.13 mm; with Escherichia coli [6], 9 ± 0.16 mm; in the data set with Klebsiella pneumoniae [7], 12 ± 0.11 mm; in [8], 12 ± 0.43 mm. Further, the zone of inhibition at 1000 µg/mL with Aeromonas sobria [12] amounted to 10 ± 0.33 mm; in the data set on Pseudomonas aeruginosa [13], 9 ± 0.33 mm. Moreover, in the data set with burn wounds, the “Day utilized for recovery” value was 27 days.

As for `O=C(Nc1nccs1)c1cc(N=Nc2nccs2)ccc1O` [Compound 3a, 2-Hydroxy-N-(thiazol-2-yl)-5-(thiazol-2-yldiazenyl)benzamide], the MIC with Staphylococcus aureus [1] (Staphylococcus aureus) stood at 10 µg/mL (≈ 30.2 µM); against Escherichia coli [9] it was 80 µg/mL (≈ 241 µM); with Aeromonas sobria [10], 40 µg/mL (≈ 121 µM); in the data set with Pseudomonas aeruginosa [15], 60 µg/mL (≈ 181 µM); against Bacillus cereus [16], 100 µg/mL (≈ 302 µM); in [11], 60 µg/mL (≈ 181 µM). The figures for the MIC (against Klebsiella pneumoniae [17]; in data set [14]) were 200 µg/mL (≈ 604 µM) and 80 µg/mL (≈ 241 µM), respectively. For the same molecule, in data set [2], the Mortality result is “no occurrences of mortality”. Besides, the Signs of toxicity entry in data set [2] is “did not display any noteworthy signs of toxicity”. Besides, the zone of inhibition at 1000 µg/mL is 9 ± 0.28 mm in data set [3]; 13 ± 0.21 mm in the data set with Staphylococcus aureus [4]; 10 ± 0.23 mm in the data set with Bacillus cereus [5]; 9 ± 0.33 mm in the data set on Escherichia coli [6]; 13 ± 0.22 mm in the data set with Klebsiella pneumoniae [7]; 18 ± 0.26 mm in data set [8]. Further, the zone of inhibition at 1000 µg/mL with Aeromonas sobria [12] was determined as 10 ± 0.15 mm; in the data set on Pseudomonas aeruginosa [13] it was 9 mm. In the data set with burn wounds, the “Day utilized for recovery” value came out at 26 days.

For `O=C(O)c1cc(N=Nc2nccs2)ccc1O` [Compound 3, 2-Hydroxy-5-(thiazol-2-yldiazenyl)benzoic acid], the MIC amounted to 10 µg/mL (≈ 40.1 µM) against Staphylococcus aureus [1] (Staphylococcus aureus); 60 µg/mL (≈ 241 µM) in the data set on Escherichia coli [9]; 20 µg/mL (≈ 80.2 µM) in the data set with Aeromonas sobria [10]; 80 µg/mL (≈ 321 µM) against Pseudomonas aeruginosa [15]; 20 µg/mL (≈ 80.2 µM) with Bacillus cereus [16]; 40 µg/mL (≈ 160 µM) in data set [11]. Further, the values for the MIC (in the data set with Klebsiella pneumoniae [17]; in data set [14]) were 80 µg/mL (≈ 321 µM) and 10 µg/mL (≈ 40.1 µM), respectively. The zone of inhibition at 1000 µg/mL in [3] amounted to 8 ± 0.11 mm; with Staphylococcus aureus [4], 12 ± 0.23 mm; with Bacillus cereus [5], 10 ± 0.03 mm; in the data set on Escherichia coli [6], 9 mm; in the data set on Klebsiella pneumoniae [7], 11 ± 0.31 mm; in data set [8], 14 ± 0.25 mm. In addition, the zone of inhibition at 1000 µg/mL with Aeromonas sobria [12] amounted to 10 ± 0.31 mm; with Pseudomonas aeruginosa [13], 10 ± 0.33 mm.

For `CC[C@H]1OC(=O)[C@H](C)[C@@H](O[C@H]2C[C@@](C)(OC)[C@@H](O)[C@H](C)O2)[C@H](C)[C@@H](O[C@@H]2O[C@H](C)C[C@H](N(C)C)[C@H]2O)[C@](C)(O)C[C@@H](C)CN(C)[C@H](C)[C@@H](O)[C@]1(C)O` [azithromycin, reference compound], the MIC in the data set on Staphylococcus aureus [1] was 20 µg/mL (≈ 26.7 µM); against Staphylococcus aureus [1] (Staphylococcus aureus), 40 µg/mL (≈ 53.4 µM); with Escherichia coli [9], 20 µg/mL (≈ 26.7 µM); in the data set with Aeromonas sobria [10] it was 20 µg/mL (≈ 26.7 µM); in the data set on Bacillus cereus [16], 80 µg/mL (≈ 107 µM); in data set [11], 40 µg/mL (≈ 53.4 µM). Moreover, the values for the MIC (against Klebsiella pneumoniae [17]; in [14]) were 60 µg/mL (≈ 80.1 µM) and 80 µg/mL (≈ 107 µM), respectively. For the same molecule, the zone of inhibition at 1000 µg/mL was found to be 10 ± 0.02 mm in data set [3]; 15 ± 0.09 mm in the data set on Staphylococcus aureus [4]; 11 ± 0.31 mm in the data set on Bacillus cereus [5]; 7 ± 0.32 mm in the data set on Escherichia coli [6]; 20 ± 0.26 mm in the data set on Klebsiella pneumoniae [7]; 11 ± 0.32 mm in data set [8]. Further, the zone of inhibition at 1000 µg/mL in the data set with Aeromonas sobria [12] amounted to 18 ± 0.41 mm; in the data set with Pseudomonas aeruginosa [13], 7 ± 0.14 mm.

As to `O=C(Nc1nc2ccccc2s1)c1cc(N=Nc2nccs2)ccc1O` [Compound 3b, N-(Benzo[d]thiazol-2-yl)-2-hydroxy-5-(thiazol-2-yldiazenyl)benzamide], the MIC with Staphylococcus aureus [1] (Staphylococcus aureus) came out at 20 µg/mL (≈ 52.4 µM); in the data set with Escherichia coli [9], 20 µg/mL (≈ 52.4 µM); against Aeromonas sobria [10], 10 µg/mL (≈ 26.2 µM); with Pseudomonas aeruginosa [15] it was 40 µg/mL (≈ 105 µM); in the data set on Bacillus cereus [16], 80 µg/mL (≈ 210 µM); in [11] it was 20 µg/mL (≈ 52.4 µM). Further, the results for the MIC (against Klebsiella pneumoniae [17]; in data set [14]) were 80 µg/mL (≈ 210 µM) and 10 µg/mL (≈ 26.2 µM), respectively. In addition, the Mortality entry in data set [2] is given as “no occurrences of mortality”. Also, in [2], the Signs of toxicity entry is recorded as “did not display any noteworthy signs of toxicity”. Moreover, the zone of inhibition at 1000 µg/mL stood at 10 ± 0.04 mm in [3]; 13 ± 0.58 mm in the data set on Staphylococcus aureus [4]; 10 ± 0.33 mm with Bacillus cereus [5]; 9 ± 0.14 mm in the data set with Escherichia coli [6]; 14 ± 0.28 mm with Klebsiella pneumoniae [7]; 14 ± 0.23 mm in data set [8]. The figures for the zone of inhibition at 1000 µg/mL with Aeromonas sobria [12] and in the data set with Pseudomonas aeruginosa [13] were 10 ± 0.28 mm and 9 mm, respectively. In addition, in the data set on burn wounds, the “Day utilized for recovery” value came out at 24 days.
